Converted amounts (≈) assume the structure as drawn.
Experiments:
Type in all cases: functional
Bacillus cereus = experiment: Antibacterial activity against Bacillus cereus ATCC 10702 after 20 hrs by MTT assay; settings: ATCC 10702, 20 h
How it was run: (§1)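 Overnight cultures in nutrient broth at 37 °C, diluted to ca. 10⁵ cells/mL in fresh medium. Compounds from 1 mg/mL MeOH stocks dried in wells, redissolved in DMSO plus broth and culture, then twofold serial dilutions in bacterial suspension. Plates held 20 h at 37 °C in moist atmosphere; 0.25% aqueous MTT added, 4 h further incubation; living bacteria seen as violet turbidity.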

[1] = test system: Staphylococcus epidermidis; experiment: Antibacterial activity against Staphylococcus epidermidis ATCC 12228 after 20 hrs by MTT assay; settings: ATCC 12228, 20 h; how it was run: as §1
Staphylococcus aureus = experiment: Antibacterial activity against Staphylococcus aureus ATCC 25923 after 20 hrs by MTT assay; settings: ATCC 25923, 20 h; how it was run: as §1
Micrococcus luteus = experiment: Antibacterial activity against Micrococcus luteus ATCC 9341 after 20 hrs by MTT assay; settings: ATCC 9341, 20 h; how it was run: as §1

`O=C(/C=C/c1ccc(O)cc1)OC[C@H]1O[C@@H](Oc2c(-c3ccc(O)cc3)oc3cc(O)cc(O)c3c2=O)[C@H](O)[C@@H](OC(=O)/C=C/c2ccc(O)cc2)[C@@H]1O` was tested. Which MIC (Bacillus cereus) did it give?
The MIC was over 256 µg/mL.

And the MIC [1]?
The MIC was over 256 µg/mL.

And the MIC (Staphylococcus aureus)?
Its MIC is over 256 µg/mL.

And the MIC (Micrococcus luteus)?
Its MIC is over 256 µg/mL.

Which results are given for `O=C(/C=C/c1ccc(O)cc1)O[C@@H]1[C@@H](O)[C@H](Oc2c(-c3ccc(O)cc3)oc3cc(O)cc(O)c3c2=O)O[C@H](CO)[C@H]1O`?
MIC (Bacillus cereus): > 256 µg/mL; MIC [1]: > 256 µg/mL; MIC (Staphylococcus aureus): > 256 µg/mL; MIC (Micrococcus luteus): > 256 µg/mL

For `COc1cc(/C=C/C(=O)OC[C@H]2O[C@@H](Oc3c(-c4ccc(O)cc4)oc4cc(O)cc(O)c4c3=O)[C@H](O)[C@@H](OC(=O)/C=C/c3ccc(O)cc3)[C@@H]2O)ccc1O`, which MIC (Bacillus cereus) is on record?
The MIC was over 256 µg/mL.

And the MIC [1]?
The MIC was over 256 µg/mL.

And the MIC (Staphylococcus aureus)?
Its MIC is over 256 µg/mL.

And the MIC (Micrococcus luteus)?
Its MIC is over 256 µg/mL.

With `O=C(N[C@H](CO)[C@H](O)c1ccc([N+](=O)[O-])cc1)C(Cl)Cl` [CHLORAMPHENICOL] as the molecule, how does the MIC (Bacillus cereus) read?
The MIC was 2 µg/mL (≈ 6.19 µM).

And the MIC [1]?
Its MIC is 4 µg/mL (≈ 12.4 µM).

And the MIC (Staphylococcus aureus)?
Its MIC is 4 µg/mL (≈ 12.4 µM).

What about the MIC (Micrococcus luteus) of the same molecule?
The MIC was 2 µg/mL (≈ 6.19 µM).

Which MIC (Bacillus cereus) does the source give for `O=C(/C=C\c1ccc(O)cc1)OC[C@H]1O[C@@H](Oc2c(-c3ccc(O)cc3)oc3cc(O)cc(O)c3c2=O)[C@H](O)[C@@H](OC(=O)/C=C\c2ccc(O)cc2)[C@@H]1O` [STENOPALUSTROSIDE A] here?
Its MIC is 4 µg/mL (≈ 5.4 µM).

And the MIC [1]?
Its MIC is 2 µg/mL (≈ 2.7 µM).

And the MIC (Staphylococcus aureus)?
Its MIC is 16 µg/mL (≈ 21.6 µM).

And the MIC (Micrococcus luteus)?
The MIC was 8 µg/mL (≈ 10.8 µM).

How did the MIC (Bacillus cereus) turn out when `COc1cc(/C=C/C(=O)OC[C@H]2O[C@@H](Oc3c(-c4ccc(O)cc4)oc4cc(O)cc(O)c4c3=O)[C@H](O)[C@@H](OC(=O)/C=C\c3ccc(O)cc3)[C@@H]2O)ccc1O` [STENOPALUSTROSIDE B] was run?
The MIC was 8 µg/mL (≈ 10.4 µM).

And the MIC [1]?
Its MIC is 64 µg/mL (≈ 83 µM).

And the MIC (Staphylococcus aureus)?
The MIC was 32 µg/mL (≈ 41.5 µM).

What about the MIC (Micrococcus luteus) of the same molecule?
The MIC was 16 µg/mL (≈ 20.8 µM).

For `COc1cc(C(O)C(CO)Oc2ccc(/C=C/C(=O)OC[C@H]3O[C@@H](Oc4c(-c5ccc(O)cc5)oc5cc(O)cc(O)c5c4=O)[C@H](O)[C@@H](OC(=O)/C=C/c4ccc(O)cc4)[C@@H]3O)cc2OC)ccc1O` (some centres not stated) [STENOPALUSTROSIDE E], which MIC (Bacillus cereus) is on record?
Its MIC is over 256 µg/mL.

And the MIC [1]?
Its MIC is over 256 µg/mL.

What about the MIC (Staphylococcus aureus) of the same molecule?
The MIC was over 256 µg/mL.

And the MIC (Micrococcus luteus)?
The MIC was over 256 µg/mL.

For `O=C(/C=C/c1ccc(O)cc1)OC[C@H]1O[C@@H](Oc2c(-c3ccc(O)cc3)oc3cc(O)cc(O)c3c2=O)[C@H](O)[C@@H](O)[C@@H]1O` [TILIROSIDE], which MIC (Bacillus cereus) is on record?
The MIC was over 256 µg/mL.

What about the MIC [1] of the same molecule?
Its MIC is over 256 µg/mL.

And the MIC (Staphylococcus aureus)?
The MIC was over 256 µg/mL.

What about the MIC (Micrococcus luteus) of the same molecule?
Its MIC is over 256 µg/mL.
